Data taken from ChEMBL document CHEMBL3244396, “Synthesis and antileukemic activity of 5-substituted 2,3-dihydro-6,7-bis(hydroxymethyl)-1H-pyrrolizine diesters” (J Med Chem, 1977).

Legend:
Mus musculus [1] = test: Toxicity in male CDF1 mouse allografted with mouse P388 cells assessed as animal survival at 50 mg/kg, ip administered daily for 9 days as Klucel suspension starting 24 hrs after tumor inoculation; format: organism-based; design: dose 50 mg/kg, route intraperitoneal; details: in vivo
How it was run: (§1)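 P-388 leukemia ascitic fluid inoculated ip. Compound given ip as a suspension in Klucel (hydroxypropylcellulose), once daily for nine doses beginning 24 h post-inoculation. Acute toxicity assessed as toxicity-day survivors per group. Survival was followed up to 30 days, with 30-day survival counted as "cure". Follows NCI screening protocols.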

P388 [2] = test: Antitumor activity against mouse P388 cells allografted in female BDF1 mouse assessed as disease cures by measuring 30-days host survival at 6.25 mg/kg, ip administered daily for 9 days as Klucel suspension starting 24 hrs after tumor inoculation relative to control; format: functional; details: route intraperitoneal
How it was run: (§2)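 P388 leukemia given as an ascitic fluid cell inoculum, ip, to mice of the strain and sex in each line. Nine daily ip doses were given in a Klucel (hydroxypropylcellulose) suspension, starting 24 h after inoculation. Read-out is median survival time as %T/C, with >125 taken as significant; a "cure" means 30-day survival.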

P388 [3] = test: Antitumor activity against mouse P388 cells allografted in female CDF1 mouse assessed as change in body weight at 50 mg/kg, ip administered daily for 9 days as Klucel suspension starting 24 hrs after tumor inoculation; format: functional; details: route intraperitoneal
How it was run: (§3)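 Ascitic fluid carrying P388 cells was inoculated ip. Compound was given ip in nine daily doses, starting 24 h after inoculation, in Klucel (hydroxypropylcellulose) suspension or in saline with Tween-80. Body-weight difference (treated minus control) was recorded on day 5. Survival was scored as %T/C of median survival time, and 30-day survival counted as cure.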

P388 [4] = test: Antitumor activity against mouse P388 cells allografted in male CDF1 mouse assessed as change in body weight at 6.25 mg/kg, ip administered daily for 9 days as Klucel suspension starting 24 hrs after tumor inoculation; format: functional; details: route intraperitoneal; how it was run: as §3
Mus musculus [5] = test: Toxicity in female BDF1 mouse allografted with mouse L1210 cells assessed as animal survival at 200 mg/kg, ip administered daily for 9 days as Klucel suspension starting 24 hrs after tumor inoculation measured on fifth day; format: organism-based; design: dose 200 mg/kg, route intraperitoneal; details: in vivo
How it was run: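 L1210 leukemia passaged as ascitic fluid and inoculated ip. Test agent given ip as a Klucel (hydroxypropylcellulose) suspension, nine daily doses starting 24 h after tumor inoculation. Acute toxicity read as toxicity-day survivors per group (out of 6), recorded on day 5. Animal weight difference T − C was also recorded. Follows NCI screening protocols.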

P388 [6] = test: Antitumor activity against mouse P388 cells allografted in male CDF1 mouse assessed as change in body weight at 50 mg/kg, ip administered daily for 9 days as Klucel suspension starting 24 hrs after tumor inoculation; format: functional; details: route intraperitoneal; how it was run: as §3
P388 [7] = test: Antitumor activity against mouse P388 cells allografted in female CDF1 mouse assessed as disease cures by measuring 30-days host survival at 50 mg/kg, ip administered daily for 9 days as Klucel suspension starting 24 hrs after tumor inoculation relative to control; format: functional; details: route intraperitoneal; how it was run: as §2
P388 [8] = test: Antitumor activity against mouse P388 cells allografted in male CDF1 mouse assessed as disease cures by measuring 30-days host survival at 25 mg/kg, ip administered daily for 9 days as Klucel suspension starting 24 hrs after tumor inoculation relative to control; format: functional; details: route intraperitoneal; how it was run: as §2
P388 [9] = test: Antitumor activity against mouse P388 cells allografted in female CDF1 mouse assessed as change in body weight at 100 mg/kg, ip administered daily for 9 days as Klucel suspension starting 24 hrs after tumor inoculation; format: functional; details: route intraperitoneal; how it was run: as §3
P388 [10] = test: Antitumor activity against mouse P388 cells allografted in male CDF1 mouse assessed as disease cures by measuring 30-days host survival at 12.5 mg/kg, ip administered daily for 9 days as Klucel suspension starting 24 hrs after tumor inoculation relative to control; format: functional; details: route intraperitoneal; how it was run: as §2
P388 [11] = test: Antitumor activity against mouse P388 cells allografted in female CDF1 mouse assessed as disease cures by measuring 30-days host survival at 100 mg/kg, ip administered daily for 9 days as Klucel suspension starting 24 hrs after tumor inoculation relative to control; format: functional; details: route intraperitoneal; how it was run: as §2
P388 [12] = test: Antitumor activity against mouse P388 cells allografted in female BDF1 mouse assessed as disease cures by measuring 30-days host survival at 25 mg/kg, ip administered daily for 9 days as Klucel suspension starting 24 hrs after tumor inoculation relative to control; format: functional; details: route intraperitoneal; how it was run: as §2
L1210 [13] = test: Antileukemic activity against mouse L1210 cells allografted in female BDF1 mouse assessed as change in body weight at 50 mg/kg, ip administered daily for 9 days as Klucel suspension starting 24 hrs after tumor inoculation; format: functional; details: route intraperitoneal
How it was run: (§4)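 Ascitic fluid carrying L1210 cells was inoculated ip. Compound was given ip as a Klucel (hydroxypropylcellulose) suspension in nine daily doses, starting 24 h after inoculation. Body-weight difference (treated minus control) was recorded on day 5. Survival was scored as %T/C of mean survival time.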

L1210 [14] = test: Antileukemic activity against mouse L1210 cells allografted in female BDF1 mouse assessed as host mean survival time at 50 mg/kg, ip administered daily for 9 days as Klucel suspension starting 24 hrs after tumor inoculation relative to control; format: functional; details: route intraperitoneal
How it was run: (§5)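 L1210 leukemia given as an ascitic fluid cell inoculum, ip, to mice of the strain and sex in each line. Test material was given ip for nine daily doses starting 24 h after inoculation, in a Klucel (hydroxypropylcellulose) suspension. Read-out is mean survival time as %T/C versus controls, with >125 taken as significant.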

Mus musculus [15] = test: Toxicity in male CDF1 mouse allografted with mouse P388 cells assessed as animal survival at 12.5 mg/kg, ip administered daily for 9 days as Klucel suspension starting 24 hrs after tumor inoculation; format: organism-based; design: dose 12.5 mg/kg, route intraperitoneal; details: in vivo; how it was run: as §1
Mus musculus [16] = test: Toxicity in male CDF1 mouse allografted with mouse P388 cells assessed as animal survival at 25 mg/kg, ip administered daily for 9 days as Klucel suspension starting 24 hrs after tumor inoculation; format: organism-based; design: dose 25 mg/kg, route intraperitoneal; details: in vivo; how it was run: as §1
P388 [17] = test: Antitumor activity against mouse P388 cells allografted in male CDF1 mouse assessed as change in body weight at 12.5 mg/kg, ip administered daily for 9 days as Klucel suspension starting 24 hrs after tumor inoculation; format: functional; details: route intraperitoneal; how it was run: as §3
L1210 [18] = test: Antileukemic activity against mouse L1210 cells allografted in female BDF1 mouse assessed as change in body weight at 200 mg/kg, ip administered daily for 9 days as Klucel suspension starting 24 hrs after tumor inoculation; format: functional; details: route intraperitoneal; how it was run: as §4
Mus musculus [19] = test: Toxicity in female CDF1 mouse allografted with mouse P388 cells assessed as animal survival at 50 mg/kg, ip administered daily for 9 days as Klucel suspension starting 24 hrs after tumor inoculation; format: organism-based; design: dose 50 mg/kg, route intraperitoneal; details: in vivo; how it was run: as §1
Mus musculus [20] = test: Toxicity in female BDF1 mouse allografted with mouse P388 cells assessed as animal survival at 12.5 mg/kg, ip administered daily for 9 days as Klucel suspension starting 24 hrs after tumor inoculation; format: organism-based; design: dose 12.5 mg/kg, route intraperitoneal; details: in vivo; how it was run: as §1
[21] = Cytotoxicity against human 9KB cells treated as ethanol solution; format: functional; details: read-out: ED50 (the source's name)
How it was run: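 Compound applied as an ethanol solution; activity read out as ED50 under the general screening protocol.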

Mus musculus [22] = test: Toxicity in female CDF1 mouse allografted with mouse P388 cells assessed as animal survival at 200 mg/kg, ip administered daily for 9 days as Klucel suspension starting 24 hrs after tumor inoculation; format: organism-based; design: dose 200 mg/kg, route intraperitoneal; details: in vivo; how it was run: as §1
L1210 [23] = test: Antileukemic activity against mouse L1210 cells allografted in female BDF1 mouse assessed as host mean survival time at 100 mg/kg, ip administered daily for 9 days as Klucel suspension starting 24 hrs after tumor inoculation relative to control; format: functional; details: route intraperitoneal; how it was run: as §5

With `CC(=O)OCc1c(COC(C)=O)c(-c2ccccc2)n2c1CCC2` as the compound, how does the Activity (Mus musculus [1]) read?
The Activity was “Non-toxic”.

What about the T/C (P388 [2]) of the same compound?
The T/C was 107%.

What about the Activity (P388 [3]) of the same compound?
The Activity was -2.5 g.

What about the Activity (P388 [4]) of the same compound?
Its Activity is -0.3 g.

What about the Activity (Mus musculus [5]) of the same compound?
Its Activity is “Toxic”.

And the Activity (P388 [6])?
The Activity was -6.1 g.

And the T/C (P388 [7])?
The T/C was 79%.

And the T/C (P388 [8])?
The T/C was 142%.

What about the Activity (P388 [9]) of the same compound?
The Activity was -2.8 g.

What about the T/C (P388 [10]) of the same compound?
Its T/C is 110%.

And the T/C (P388 [11])?
Its T/C is 49%.

And the T/C (P388 [12])?
The T/C was 133%.

What about the Activity (L1210 [13]) of the same compound?
Its Activity is -2.6 g.

What about the T/C (L1210 [14]) of the same compound?
The T/C was 114%.

And the Activity (Mus musculus [15])?
Its Activity is “Non-toxic”.

What about the Activity (Mus musculus [16]) of the same compound?
The Activity was “Non-toxic”.

What about the Activity (P388 [17]) of the same compound?
The Activity was -0.2 g.

What about the Activity (L1210 [18]) of the same compound?
Its Activity is -2.8 g.

What about the Activity (Mus musculus [19]) of the same compound?
The Activity was “Non-toxic”.

And the Activity (Mus musculus [20])?
The Activity was “Non-toxic”.

What about the EC50 [21] of the same compound?
Its EC50 is > 100 µg/mL.

What about the Activity (Mus musculus [22]) of the same compound?
The Activity was “Toxic”.

And the T/C (L1210 [23])?
Its T/C is 107%.
